Measurements taken from ChEMBL document CHEMBL3244336, “Antitumor agents. 1. 1,4-Bis[(aminoalkyl)amino]-9,10-anthracenediones” (J Med Chem, 1979).
Active and inactive are the calls of the source.

Assays:
P388 [1] = assay: Antitumor activity against mouse P388 cells allografted in mouse assessed as increase of median life span at 300 mg/kg, ip on day 1, 5 and 9 measured up to 60 days relative to control; assay type: functional; conditions: route intraperitoneal
Summary of the method: (§1)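 BDF1 or CDF1 mice inoculated ip with ascitic P388 leukemia cells. Dosing ip on days 1, 5 and 9. Deaths recorded for 60 days; % increase in median life span over controls. "Cures" are survivors/total at 60 days.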

P388 [2] = assay: Antitumor activity against mouse P388 cells allografted in mouse assessed as disease cure at 300 mg/kg, ip on day 1, 5 and 9 measured up to 60 days; assay type: functional, organism-based; set-up: dose 300 mg/kg
Summary of the method: (§2)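 BDF1 or CDF1 mice inoculated ip with ascitic P388 leukemia cells, dosed ip on days 1, 5 and 9. Deaths recorded for 60 days; "cures" taken as number of survivors/total at 60 days.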

P388 [3] = assay: Antitumor activity against mouse P388 cells allografted in mouse assessed as increase of median life span at 400 mg/kg, ip on day 1 to 9 measured up to 60 days relative to control; assay type: functional; conditions: route intraperitoneal
Summary of the method: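 BDF1 or CDF1 mice inoculated ip with ascitic P388 leukemia cells. Dosing ip on days 1-9. Deaths followed for 60 days; % increase in median life span over controls.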

P388 [4] = assay: Antitumor activity against mouse P388 cells allografted in mouse assessed as disease cure at 400 mg/kg, ip on day 1 to 9 measured up to 60 days; assay type: functional, organism-based; set-up: dose 400 mg/kg
Summary of the method: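 P388 ascitic leukemia cells given ip to BDF1 or CDF1 mice; ip dosing on days 1-9. Deaths followed for 60 days, cures expressed as survivors/total at 60 days.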

B16 [5] = assay: Antitumor activity against mouse B16 cells allografted in BDF1 mouse assessed as increase of median life span at 400 mg/kg, ip on day 1 to 9 measured up to 80 days relative to control; assay type: functional; conditions: route intraperitoneal
Summary of the method: (§3)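 BDF1 mice implanted ip with a homogenate from 0.05 g of B16 tumor. Test agent given ip on days 1-9. Deaths recorded for 80 days. Result is % increase in median life span over untreated controls. "Cures" are survivors/total at 80 days.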

B16 [6] = assay: Antitumor activity against mouse B16 cells allografted in BDF1 mouse assessed as disease cure at 400 mg/kg, ip on day 1 to 9 measured up to 80 days; assay type: functional, organism-based; set-up: dose 400 mg/kg
Summary of the method: (§4)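 BDF1 mice implanted ip with homogenate from 0.05 g of B16 tumor, then dosed ip on days 1-9. Deaths recorded for 80 days; "cures" scored as survivors/total at 80 days.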

P388 [7] = assay: Antitumor activity against mouse P388 cells allografted in mouse assessed as increase of median life span at 250 mg/kg, ip on day 1, 5 and 9 measured up to 60 days relative to control; assay type: functional; conditions: route intraperitoneal; summary of the method: as §1
P388 [8] = assay: Antitumor activity against mouse P388 cells allografted in mouse assessed as disease cure at 250 mg/kg, ip on day 1, 5 and 9 measured up to 60 days; assay type: functional, organism-based; set-up: dose 250 mg/kg; summary of the method: as §2
P388 [9] = assay: Antitumor activity against mouse P388 cells allografted in mouse assessed as increase of median life span at 50 mg/kg, ip on day 1, 5 and 9 measured up to 60 days relative to control; assay type: functional; conditions: route intraperitoneal; summary of the method: as §1
B16 [10] = assay: Antitumor activity against mouse B16 cells allografted in BDF1 mouse assessed as increase of median life span at 25 mg/kg, ip on day 1 to 9 measured up to 80 days relative to control; assay type: functional; conditions: route intraperitoneal; summary of the method: as §3
B16 [11] = assay: Antitumor activity against mouse B16 cells allografted in BDF1 mouse assessed as disease cure at 25 mg/kg, ip on day 1 to 9 measured up to 80 days; assay type: functional, organism-based; set-up: dose 25 mg/kg; summary of the method: as §4
P388 [12] = assay: Antitumor activity against mouse P388 cells allografted in ip dosed mouse assessed as minimum effective dose administered as single dose; assay type: functional; conditions: read-out: MED
Summary of the method: (§5)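 Drug given ip to P388 tumor-bearing mice, either once as a single dose or once each 4 days for three injections. Minimum effective dose defined as the dose giving 40% increase in life span over control, read from regression lines of log dose-response data.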

P388 [13] = assay: Antitumor activity against mouse P388 cells allografted in mouse assessed as increase of median life span at 5 mg/kg, ip on day 1, 5 and 9 measured up to 60 days relative to control; assay type: functional; conditions: route intraperitoneal; summary of the method: as §1
B16 [14] = assay: Antitumor activity against mouse B16 cells allografted in BDF1 mouse assessed as increase of median life span at 0.8 mg/kg, ip on day 1 to 9 measured up to 80 days relative to control; assay type: functional; conditions: route intraperitoneal; summary of the method: as §3
P388 [15] = assay: Antitumor activity against mouse P388 cells allografted in ip dosed mouse assessed as minimum effective dose administered as once each 4 days for 3 total injection; assay type: functional; conditions: 96 h, read-out: MED; summary of the method: as §5
[16] = Toxicity in […] assessed as maximum tolerated dose administered as single dose; assay type: organism-based, P388; conditions: mouse, in vivo, ip
[17] = Toxicity in […] assessed as maximum tolerated dose administered as once each 4 days for 3 total injection; assay type: organism-based, P388; conditions: mouse, in vivo, ip
P388 [18] = assay: Antitumor activity against mouse P388 cells allografted in mouse assessed as increase of median life span at 200 mg/kg, ip on day 1, 5 and 9 measured up to 60 days relative to control; assay type: functional; conditions: route intraperitoneal; summary of the method: as §1
B16 [19] = assay: Antitumor activity against mouse B16 cells allografted in BDF1 mouse assessed as increase of median life span at 100 mg/kg, ip on day 1 to 9 measured up to 80 days relative to control; assay type: functional; conditions: route intraperitoneal; summary of the method: as §3
P388 [20] = assay: Antitumor activity against mouse P388 cells allografted in mouse assessed as disease cure at 50 mg/kg, ip on day 1, 5 and 9 measured up to 60 days; assay type: functional, organism-based; set-up: dose 50 mg/kg; summary of the method: as §2
P388 [21] = assay: Antitumor activity against mouse P388 cells allografted in mouse assessed as increase of median life span at 12.5 mg/kg, ip on day 1, 5 and 9 measured up to 60 days relative to control; assay type: functional; conditions: route intraperitoneal; summary of the method: as §1
B16 [22] = assay: Antitumor activity against mouse B16 cells allografted in BDF1 mouse assessed as increase of median life span at 3.1 mg/kg, ip on day 1 to 9 measured up to 80 days relative to control; assay type: functional; conditions: route intraperitoneal; summary of the method: as §3

C[N+](C)(C)CCNc1ccc(NCC[N+](C)(C)C)c2c1C(=O)c1ccccc1C2=O
ILS at 300 mg/kg (P388 [1]): 0% | Activity (P388 [2]): inactive

O=C1c2ccccc2C(=O)c2c(NCCN3CCOCC3)ccc(NCCN3CCOCC3)c21
ILS at 400 mg/kg (P388 [3]): 119% | Activity (P388 [4]): inactive | ILS at 400 mg/kg (B16 [5]): 33% | Activity (B16 [6]): inactive

CN(C)CCNc1ccc(NCCN(C)C)c2c1C(=O)c1ccc(C(=O)O)cc1C2=O
ILS at 250 mg/kg (P388 [7]): 0% | Activity (P388 [8]): inactive

O=C1c2ccccc2C(=O)c2c(NCCc3ccccn3)ccc(NCCc3ccccn3)c21
ILS at 250 mg/kg (P388 [7]): 0% | Activity (P388 [8]): inactive

O=C1c2c(O)ccc(O)c2C(=O)c2c(NCCCNCCO)ccc(NCCCNCCO)c21
ILS at 50 mg/kg (P388 [9]): 191% | ILS at 25 mg/kg (B16 [10]): 100% | Activity (B16 [11]): inactive

COc1cccc2c1C(=O)c1c(O)c3c(c(O)c1C2=O)C[C@@](O)(C(=O)CO)C[C@@H]3O[C@H]1C[C@H](N)[C@H](O)[C@H](C)O1 [DOXORUBICIN]
minimal effective dose (P388 [12]): 0.35 mg/kg | ILS at 5 mg/kg (P388 [13]): 159% | ILS at 0.8 mg/kg (B16 [14]): 275% | minimal effective dose (P388 [15]): 0.14 mg/kg | MTD [16]: 13.1 mg/kg | MTD at 96 h [17]: 2.7 mg/kg

O=C1c2c(O)ccc(O)c2C(=O)c2c(NCCNCCN3CCOCC3)ccc(NCCNCCN3CCOCC3)c21
ILS at 200 mg/kg (P388 [18]): 136% | ILS at 100 mg/kg (B16 [19]): 233%

CN(C)CCCNc1ccc(NCCCN(C)C)c2c1C(=O)c1c(O)ccc(O)c1C2=O
ILS at 50 mg/kg (P388 [9]): 29% | Activity (P388 [20]): inactive | ILS at 25 mg/kg (B16 [10]): 25% | Activity (B16 [11]): inactive

CN(C)CCCCNc1ccc(NCCCCN(C)C)c2c1C(=O)c1ccccc1C2=O
ILS at 250 mg/kg (P388 [7]): 0% | Activity (P388 [8]): inactive

CC(O)CNCCNc1ccc(NCCNCC(C)O)c2c1C(=O)c1c(O)ccc(O)c1C2=O (centres undefined)
ILS at 12.5 mg/kg (P388 [21]): 255% | ILS at 3.1 mg/kg (B16 [22]): 240%
